According to ChEMBL document CHEMBL2040777, “N-Aryl-N'-(chroman-4-yl)ureas and thioureas display in vitro anticancer activity and selectivity on apoptosis-resistant glioblastoma cells: screening, synthesis of simplified derivatives, and structure-activity relationship analysis” (Eur J Med Chem, 2012):
Calls of active or inactive are those of the source. The calls are words filed in the database; no cut-off is given here.

Tests used:
[1] = Growth inhibition of human U373 cells after 72 hrs by MTT assay; assay type: functional, cell-based, U-373MG ATCC; conditions: U373 MG
Summary of the method: (§1)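 Glioma lines were grown in RPMI with 10% heat-inactivated FCS, 4 mM glutamine, gentamicin and penicillin-streptomycin. Cells were plated for 24 h at 10,000–40,000 cells/mL, then exposed to compound for 72 h. MTT reduction to formazan was read at 570 nm (reference 630 nm). Six replicates were run.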

[2] = Cell cycle arrest in human U373 cells assessed as accumulation at G0/G1 phase at 30 to 100 uM after 24 hrs by propidium iodide staining-based flow cytometric analysis; assay type: functional; conditions: U-373MG ATCC
[3] = system: T98G; assay: Growth inhibition of human T98G cells after 72 hrs by MTT assay; assay type: functional, cell-based; summary of the method: as §1
[4] = Growth inhibition of human Hs683 cells after 72 hrs by MTT assay; assay type: functional, cell-based; conditions: Hs 683, 72 h; summary of the method: as §1
[5] = system: B16-F10; assay: Growth inhibition of mouse B16F10 cells after 72 hrs by MTT assay; assay type: functional, cell-based; conditions: B16-F10, 72 h
[6] = Selectivity index, ratio of IC50 for mouse astrocytes to IC50 for human U373 cells; parameters: species or system U-373MG ATCC
[7] = system: T98G; assay: Selectivity index, ratio of IC50 for mouse astrocytes to IC50 for human T98G cells
[8] = system: Hs 683; assay: Selectivity index, ratio of IC50 for mouse astrocytes to IC50 for human Hs683 cells
[9] = Cell cycle arrest in human U373 cells assessed as accumulation at G0/G1 phase at 10 to 30 uM after 24 hrs by propidium iodide staining-based flow cytometric analysis; assay type: functional; conditions: U-373MG ATCC
[10] = Cytostatic activity against human U373 cells assessed as global growth ratio by measuring number of cells counted in the last and the first frame of study at 20 uM by quantitative videomicroscopic analysis; assay type: functional, U-373MG ATCC
Summary of the method: (§2)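 U373 cells were cultured in 25 cm² flasks and filmed by computer-assisted phase-contrast time-lapse for 72 h, one image every 4 min. Growth level was the cell count in the last frame divided by the first. Global growth ratio was treated growth level over control growth level. Compounds were tested at 20 µM.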

[11] = system: U-373MG ATCC; assay: Induction of apoptosis in human U373 cells assessed as increase in subG1 cell population at 10 to 30 uM after 24 hrs by flow cytometric analysis; assay type: functional, cell-based
[12] = Growth inhibition of human U373 cells assessed as global growth ratio after 72 hrs by quantitative videomicroscopic analysis relative to untreated control; assay type: functional, U-373MG ATCC; conditions: U373 MG; summary of the method: as §2

## CC(N/C(=N\C#N)Nc1ccncc1)C(C)(C)C (stereo not drawn) [PINACIDIL ANHYDROUS]
[1]
  IC50: > 100 µM
[2]
  Activity: inactive

## CC1(C)CC(NC(=O)Nc2ccccc2Cl)c2cc(Br)ccc2O1 (stereo not drawn)
[1]
  IC50: 19 µM
[3]
  IC50: 11 µM
[4]
  IC50: 22 µM
[5]
  IC50: 22 µM
[6]
  Ratio IC50: >10
[7]
  Ratio IC50: >10
[8]
  Ratio IC50: >10
[9]
  Activity: Active
[10]
  Ratio: 0.2
[11]
  Activity: inactive
[12]
  IC80: 20 µM
